Results taken from ChEMBL document CHEMBL4024758, “Structure-Based Design and Discovery of New M2 Receptor Agonists” (J Med Chem, 2017).
pEC50, pKi: −log10 of the molar value. Active and inactive are the calls of the source. No cut-off for these calls is given here.

What was measured:
[1] = target: T1, Muscarinic acetylcholine receptor M1 (Homo sapiens, UniProt P11229); assay: Displacement of [3H]N-methyl-scopolamine bromide from human recombinant muscarinic M1 receptor expressed in HEK293T cell membranes after 1 hr by liquid scintillation counting method; assay type: cell-based, HEK-293T
T1 sequence (P11229 whole entry): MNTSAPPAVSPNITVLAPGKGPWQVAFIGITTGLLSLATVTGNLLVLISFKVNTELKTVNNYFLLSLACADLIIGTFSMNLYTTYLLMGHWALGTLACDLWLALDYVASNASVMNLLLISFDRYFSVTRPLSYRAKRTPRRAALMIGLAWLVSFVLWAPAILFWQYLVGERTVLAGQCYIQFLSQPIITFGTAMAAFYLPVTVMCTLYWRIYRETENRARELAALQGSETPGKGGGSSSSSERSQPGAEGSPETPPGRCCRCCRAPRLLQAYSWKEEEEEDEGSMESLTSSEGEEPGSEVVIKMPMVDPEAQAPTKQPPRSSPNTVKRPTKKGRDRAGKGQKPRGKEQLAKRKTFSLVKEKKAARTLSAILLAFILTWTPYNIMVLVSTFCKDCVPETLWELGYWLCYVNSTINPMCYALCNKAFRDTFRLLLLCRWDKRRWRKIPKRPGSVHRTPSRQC

[2] = target: T2, Muscarinic acetylcholine receptor M2 (Homo sapiens, UniProt P08172); assay: Displacement of [3H]N-methyl-scopolamine bromide from human recombinant muscarinic M2 receptor expressed in HEK293T cell membranes after 1 hr by liquid scintillation counting method; parameters: species or system HEK-293T
T2 sequence (P08172 whole entry): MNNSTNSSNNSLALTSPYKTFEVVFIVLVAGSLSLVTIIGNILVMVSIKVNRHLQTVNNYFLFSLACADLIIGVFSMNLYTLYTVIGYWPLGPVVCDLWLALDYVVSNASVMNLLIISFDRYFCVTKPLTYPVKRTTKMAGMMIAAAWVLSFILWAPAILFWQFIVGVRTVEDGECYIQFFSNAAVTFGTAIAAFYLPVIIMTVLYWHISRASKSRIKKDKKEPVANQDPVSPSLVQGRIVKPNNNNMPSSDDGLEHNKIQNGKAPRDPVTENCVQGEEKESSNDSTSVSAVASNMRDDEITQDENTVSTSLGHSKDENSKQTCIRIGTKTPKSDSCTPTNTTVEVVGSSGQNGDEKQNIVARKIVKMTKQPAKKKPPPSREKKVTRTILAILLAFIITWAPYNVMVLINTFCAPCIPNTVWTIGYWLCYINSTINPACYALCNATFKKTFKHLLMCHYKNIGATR

[3] = target: Muscarinic acetylcholine receptor M3 (Homo sapiens, UniProt P20309); assay: Displacement of [3H]N-methyl-scopolamine bromide from human recombinant muscarinic M3 receptor expressed in HEK293T cell membranes after 1 hr by liquid scintillation counting method; assay type: cell-based, HEK-293T
Muscarinic acetylcholine receptor M3, sequence (P20309 whole entry): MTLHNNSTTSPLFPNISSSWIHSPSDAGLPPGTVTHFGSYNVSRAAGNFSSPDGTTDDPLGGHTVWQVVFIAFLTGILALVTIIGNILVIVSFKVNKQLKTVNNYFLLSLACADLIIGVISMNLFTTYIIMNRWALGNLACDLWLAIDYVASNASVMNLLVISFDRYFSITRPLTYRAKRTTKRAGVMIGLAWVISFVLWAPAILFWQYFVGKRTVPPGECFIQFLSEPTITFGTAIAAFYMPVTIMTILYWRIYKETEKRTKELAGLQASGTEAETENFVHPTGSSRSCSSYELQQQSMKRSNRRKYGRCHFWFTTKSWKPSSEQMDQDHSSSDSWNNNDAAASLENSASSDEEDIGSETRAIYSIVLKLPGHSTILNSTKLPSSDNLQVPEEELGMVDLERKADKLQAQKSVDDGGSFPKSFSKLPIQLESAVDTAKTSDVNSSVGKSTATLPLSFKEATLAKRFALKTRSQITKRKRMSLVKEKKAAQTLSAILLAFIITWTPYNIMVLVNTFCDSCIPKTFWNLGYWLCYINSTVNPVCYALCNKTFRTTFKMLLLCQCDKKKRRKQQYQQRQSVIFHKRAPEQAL

[4] = target: T2, Muscarinic acetylcholine receptor M2; assay: Agonist activity at human recombinant muscarinic M2 receptor co-expressed with Galphaqi5-HA in African green monkey COS7 cells assessed as IP accumulation after 2 hrs in presence of myo-[3H]inositol by liquid scintillation counting method; assay type: functional
[5] = target: T3, Muscarinic acetylcholine receptor M2 (Homo sapiens) (UniProt P08172); assay: Agonist activity at human recombinant muscarinic M2 receptor co-expressed with Galphaqi5-HA in African green monkey COS7 cells assessed as IP accumulation at 100 uM after 2 hrs in presence of myo-[3H]inositol by liquid scintillation counting method relative to carbachol; assay type: functional
T3 sequence (whole entry): T2 sequence (P08172 whole entry)

[6] = target: T3, Muscarinic acetylcholine receptor M2 (Homo sapiens); assay: Agonist activity at human recombinant muscarinic M2 receptor co-expressed with Galphaqi5-HA in African green monkey COS7 cells assessed as IP accumulation after 2 hrs in presence of myo-[3H]inositol by liquid scintillation counting method relative to carbachol; assay type: functional
[7] = target: Neuronal acetylcholine receptor; alpha4/beta2 (Homo sapiens, UniProt P17787+P43681); assay: Displacement of [3H]cytisine from alpha4beta2 nAChR expressed in human recombinant SH-SY5Y cell membranes after 120 mins
Neuronal acetylcholine receptor; alpha4/beta2, sequence (P17787 whole entry): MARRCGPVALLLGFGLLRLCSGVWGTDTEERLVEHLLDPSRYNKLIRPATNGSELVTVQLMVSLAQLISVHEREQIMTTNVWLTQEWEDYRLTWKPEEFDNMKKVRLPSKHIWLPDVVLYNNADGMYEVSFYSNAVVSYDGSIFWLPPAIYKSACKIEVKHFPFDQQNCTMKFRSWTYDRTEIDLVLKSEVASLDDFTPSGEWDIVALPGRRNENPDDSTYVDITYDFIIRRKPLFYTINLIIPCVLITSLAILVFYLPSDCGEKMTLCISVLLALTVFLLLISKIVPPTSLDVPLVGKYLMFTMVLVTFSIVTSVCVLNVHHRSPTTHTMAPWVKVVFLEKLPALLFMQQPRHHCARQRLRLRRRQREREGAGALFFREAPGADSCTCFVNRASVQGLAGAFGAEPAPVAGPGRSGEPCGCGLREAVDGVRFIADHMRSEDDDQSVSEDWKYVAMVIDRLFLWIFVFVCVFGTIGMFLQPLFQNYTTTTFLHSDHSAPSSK
Neuronal acetylcholine receptor; alpha4/beta2, sequence (P43681 whole entry): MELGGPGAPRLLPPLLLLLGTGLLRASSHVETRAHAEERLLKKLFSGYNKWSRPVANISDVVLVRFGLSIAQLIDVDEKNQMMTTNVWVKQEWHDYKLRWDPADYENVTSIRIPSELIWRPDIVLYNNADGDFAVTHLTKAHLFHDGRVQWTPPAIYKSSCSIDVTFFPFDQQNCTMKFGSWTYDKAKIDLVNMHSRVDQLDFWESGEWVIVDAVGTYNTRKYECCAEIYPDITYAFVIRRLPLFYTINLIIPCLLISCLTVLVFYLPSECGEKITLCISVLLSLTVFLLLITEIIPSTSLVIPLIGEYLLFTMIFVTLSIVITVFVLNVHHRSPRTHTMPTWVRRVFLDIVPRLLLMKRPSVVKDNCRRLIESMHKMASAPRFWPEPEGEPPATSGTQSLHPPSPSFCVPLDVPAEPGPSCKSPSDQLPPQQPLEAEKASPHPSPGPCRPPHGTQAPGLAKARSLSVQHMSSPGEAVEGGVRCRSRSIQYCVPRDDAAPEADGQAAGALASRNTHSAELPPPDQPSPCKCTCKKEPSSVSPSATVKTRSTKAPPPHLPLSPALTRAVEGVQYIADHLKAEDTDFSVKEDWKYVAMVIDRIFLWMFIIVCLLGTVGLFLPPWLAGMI

[8] = target: T3, Muscarinic acetylcholine receptor M2 (Homo sapiens); assay: Agonist activity at Gi/o coupled recombinant human M2 mAChR expressed in CHO-FlpIn cells assessed as IP-one accumulation after 40 mins by HTRF assay; assay type: cell-based
Outline: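 Stably transfected CHO-FlpIn whole cells, 20000/well, grown overnight at 37 °C with 5% CO2. Cells were washed with PBS, then held 60 min at 37 °C in HEPES stimulation buffer with 50 mM LiCl, pH 7.4. ACh or test ligand was added and incubated 40 min.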

Compound | pKi [1] | pKi [2] | pKi [3] | pEC50 [4] | Emax [5] [%] | Emax [6] [%] | pKi [7] | Activity [8]
CN(C)C1CCc2cccc(O)c2C1 (centres undefined) | < 4.30 | < 4.30 | 4.55 |  |  |  |  | 
C[N+](C)(C)C1CCc2cccc(O)c2C1 (centres undefined) | 5.54 | 5.38 | 4.80 |  |  |  |  | 
CN1CCC(COCc2cccnc2)C1 (centres undefined) | 4.42 | 4.41 | 4.12 | < 4.00 | 38 |  |  | 
C[N+](C)(C)CCc1cccc(Cl)c1 | 5.35 | 5.32 | 5.24 |  | < 10 |  |  | 
COc1cccc(C(O)C[N+](C)(C)C)c1 (centres undefined) | 4.89 | 4.54 | 4.92 |  | < 10 |  |  | 
COc1cccc2c1CC([N+](C)(C)C)CC2 (centres undefined) | 6.00 | 6.03 | 5.70 |  |  |  |  | 
COc1ccc(F)c(CC[N+](C)(C)C)c1 | 5.15 | 6.01 | 4.85 | 4.64 |  | 44 |  | 
COc1cccc2c1CC(C[N+](C)(C)C)CC2 (centres undefined) | 5.74 | 5.89 | 5.41 |  |  |  |  | 
c1cncc(COC2CCCNC2)c1 (centres undefined) | 5.00 | 4.77 | 5.00 | 4.89 |  | 60 | 8.80 | 
C[N+](C)(C)CCc1cccc(OC(F)(F)F)c1 | 5.11 | 5.04 | 4.96 |  | < 10 |  |  | 
c1csc(COC2CCNC2)n1 (centres undefined) | 5.38 | 5.22 | 5.39 | 5.00 |  | 74 |  | 
C[N+](C)(C)CCCc1ccc2ccoc2c1 | 7.20 | 6.64 | 6.85 | 7.57 |  | 12 |  | 
C[N+](C)(C)CCc1ccc2ccoc2c1 | 7.64 | 6.85 | 7.39 | 6.66 |  | -14 |  | 
C[N+]1(C)CCC(OCc2nccs2)C1 (centres undefined) | 5.21 | 5.00 | 4.92 | 5.00 |  | 28 |  | 
COc1cccc2c1CC[N+](C)(C)C2 | 4.85 | 4.59 | 4.62 |  |  |  |  | 
COc1ccccc1CC[N+](C)(C)C | 5.31 | 5.24 | 5.33 | 5.04 |  | 21 |  | 
COc1cccc(C#CC[N+](C)(C)C)c1 | 4.70 | 4.30 | 4.70 |  |  |  |  | 

Compound | pKi [1] | pKi [2] | pKi [3] | pEC50 [4] | Emax [5] [%] | Emax [6] [%] | pKi [7] | Activity [8]
COc1cccc2c1CCC(C[N+](C)(C)C)C2 (centres undefined) | 4.77 | 4.85 | 4.60 |  |  |  |  | 
COc1cccc(/C=C/C[N+](C)(C)C)c1 | 4.80 | 4.66 | 4.68 |  |  |  |  | 
COc1ccccc1C[N+](C)(C)C | 4.59 | < 4.30 | < 4.30 | 4.74 |  | 51 |  | 
C[N+](C)(C)C1CCc2ccc3ccoc3c2C1 (centres undefined) | 6.42 | 6.10 | 6.16 | 5.64 |  | -8.3 |  | 
COc1cccc(C2CC2C[N+](C)(C)C)c1 (centres undefined) | 5.14 | 4.82 | 5.06 |  |  |  |  | 
C[N+](C)(C)CC#CCOC1=NOCC1 | 6.46 | 8.31 | 6.26 | 9.55 |  | 125 |  | 
CNCCc1cccc(OC)c1 | 6.13 | 6.00 | 6.11 | 5.09 |  | -12 |  | 
CN1CCCC(OCc2cccnc2)C1 (centres undefined) | 4.70 | 4.34 | 4.38 | 4.30 |  | 33 |  | 
COc1cccc2c1C[N+](C)(C)CC2 | 4.77 | 5.20 | 5.24 |  |  |  |  | 
CC(=O)OCC[N+](C)(C)C |  |  |  |  |  |  |  | inactive
COc1cccc2c1CCC([N+](C)(C)C)C2 (centres undefined) | 5.60 | 5.36 | 5.40 |  |  |  |  | 
COc1cccc(C(=O)C[N+](C)(C)C)c1 | 6.77 | 5.62 | 6.68 |  | < 10 |  |  | 
C[N+](C)(C)CCc1cccc(O)c1 | 4.70 | 4.85 | 4.89 | 5.00 |  | 44 |  | 
CCOc1cccc(CC[N+](C)(C)C)c1 | 4.38 | 4.57 | 4.37 |  | 40 |  |  | 
c1cncc(COCC2CCNC2)c1 (centres undefined) | 4.74 | 4.96 | 4.44 | 4.54 |  | 74 | 6.70 | 
COc1cccc2c1CC(N(C)C)CC2 (centres undefined) | 5.70 | 5.92 | 6.08 |  |  |  |  | 
